From ChEMBL document CHEMBL4049407, “Positional Scanning Identifies the Molecular Determinants of a High Affinity Multi-Leucine Inhibitor for Furin and PACE4” (J Med Chem, 2017) come the findings set out here.

The target of experiment [1] is Furin (Homo sapiens, UniProt P09958). The experiment can be described thus: Inhibition of recombinant human furin expressed in drosophila S2 cells using pyrGlu-Arg-Thr-Lys-Arg-7-amido-4-methylcoumarin as substrate after 60 mins by spectrofluorometry method. Format: cell-based. Put shortly:
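Human recombinant purified furin at 2 units/100 µL (0.54 nM), in 100 mM HEPES pH 7.5, 1 mM CaCl2, 1 mM β-mercaptoethanol, 1.8 mg/mL BSA. His-containing peptides run instead in 20 mM BisTris pH 6.5 with the same additives. Substrate 100 µM, KM 5.04 µM. Inhibitor 1 nM to 10 µM; 60 min at 37°C. Fluorescence ex 370 / em 460 nm. Ki by Morrison equation; triplicate experiments, mean ± SD.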

For experiment [2], the species on record is Homo sapiens. The experiment in a line: Selectivity index, ratio of Ki for recombinant human furin expressed in drosophila S2 cells to Ki for recombinant human PACE4 expressed in drosophila S2 cells. In kind it is cell-based. The essentials: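 Ratio Ki(furin)/Ki(PACE4). […] PACE4 buffer was BisTris pH 6.5; furin buffer was HEPES pH 7.5, or BisTris pH 6.5 for His peptides. Ki fitted by Morrison equation from three independent experiments.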

For experiment [3], the system named is DU-145. The experiment in a line: Antiproliferative activity against human DU145 cells assessed as reduction in metabolic activity at 25 to 100 uM after 72 hrs by MTT assay. Format: functional, cell-based. The essentials: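 First-pass MTT screen of each library peptide on DU145 cells (RPMI 1640, 5% FBS, 1500 cells/well, poly-L-lysine plates). Peptides added 24 h after seeding at 25, 50 and 100 µM in fresh serum medium for 72 h. MTT 1 mg/mL for 4 h; 2-propanol HCl solubilisation. Activity normalised to water vehicle. Mean ± SEM of at least two independent experiments.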
For orientation: Tetrazolium assays rely on reduction of a dye to a coloured formazan, in cell work by metabolically active cells.

The target in experiment [4] is T1, Proprotein convertase subtilisin/kexin type 6 (Homo sapiens, UniProt P29122).
T1 sequence (P29122 whole entry): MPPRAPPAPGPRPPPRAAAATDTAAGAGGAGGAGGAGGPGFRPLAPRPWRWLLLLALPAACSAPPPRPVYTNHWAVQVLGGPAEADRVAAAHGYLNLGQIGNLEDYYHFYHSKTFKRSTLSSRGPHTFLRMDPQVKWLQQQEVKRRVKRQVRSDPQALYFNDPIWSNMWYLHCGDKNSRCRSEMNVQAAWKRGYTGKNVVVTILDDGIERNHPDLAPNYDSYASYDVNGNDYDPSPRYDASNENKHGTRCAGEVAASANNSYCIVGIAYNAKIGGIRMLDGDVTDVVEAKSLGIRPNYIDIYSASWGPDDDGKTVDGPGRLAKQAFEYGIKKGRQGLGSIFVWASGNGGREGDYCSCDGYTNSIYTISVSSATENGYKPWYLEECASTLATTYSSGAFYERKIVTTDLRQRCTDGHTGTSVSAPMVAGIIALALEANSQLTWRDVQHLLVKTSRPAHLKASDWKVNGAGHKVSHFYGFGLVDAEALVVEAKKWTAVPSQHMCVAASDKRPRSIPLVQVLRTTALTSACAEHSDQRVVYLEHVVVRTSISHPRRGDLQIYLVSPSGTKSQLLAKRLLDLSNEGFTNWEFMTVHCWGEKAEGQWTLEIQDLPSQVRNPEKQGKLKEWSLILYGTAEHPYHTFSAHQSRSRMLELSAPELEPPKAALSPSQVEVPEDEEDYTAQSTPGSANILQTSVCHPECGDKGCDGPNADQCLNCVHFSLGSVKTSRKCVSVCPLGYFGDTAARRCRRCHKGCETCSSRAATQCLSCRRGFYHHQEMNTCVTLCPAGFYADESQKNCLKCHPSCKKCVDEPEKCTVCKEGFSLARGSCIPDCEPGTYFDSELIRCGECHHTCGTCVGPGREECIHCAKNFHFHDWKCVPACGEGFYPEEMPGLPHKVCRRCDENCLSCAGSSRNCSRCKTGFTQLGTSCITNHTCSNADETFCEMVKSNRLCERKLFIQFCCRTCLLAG
The experiment can be described thus: Inhibition of recombinant human PACE4 expressed in drosophila S2 cells using pyrGlu-Arg-Thr-Lys-Arg-7-amido-4-methylcoumarin as substrate after 60 mins by spectrofluorometry method. In kind it is cell-based. The essentials:
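Human recombinant purified PACE4 at 2 units/100 µL (20.18 nM), in 20 mM BisTris pH 6.5, 1 mM CaCl2, 1.8 mg/mL BSA. Substrate 100 µM, KM 4.035 µM. Inhibitor 1 nM to 10 µM; 60 min at 37°C. Fluorescence ex 370 / em 460 nm. Ki by Morrison tight-binding equation; three independent experiments, mean ± SD.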

Molecules are shown by their SMILES. The source made the active and inactive calls. The rule behind the calls is not given here. Peptide text beside a SMILES is read from it. * marks the point of attachment. NH(4-amidinobenzyl) = N=C(N)c1ccc(CN*)cc1

Chain of Furin (P09958 whole entry): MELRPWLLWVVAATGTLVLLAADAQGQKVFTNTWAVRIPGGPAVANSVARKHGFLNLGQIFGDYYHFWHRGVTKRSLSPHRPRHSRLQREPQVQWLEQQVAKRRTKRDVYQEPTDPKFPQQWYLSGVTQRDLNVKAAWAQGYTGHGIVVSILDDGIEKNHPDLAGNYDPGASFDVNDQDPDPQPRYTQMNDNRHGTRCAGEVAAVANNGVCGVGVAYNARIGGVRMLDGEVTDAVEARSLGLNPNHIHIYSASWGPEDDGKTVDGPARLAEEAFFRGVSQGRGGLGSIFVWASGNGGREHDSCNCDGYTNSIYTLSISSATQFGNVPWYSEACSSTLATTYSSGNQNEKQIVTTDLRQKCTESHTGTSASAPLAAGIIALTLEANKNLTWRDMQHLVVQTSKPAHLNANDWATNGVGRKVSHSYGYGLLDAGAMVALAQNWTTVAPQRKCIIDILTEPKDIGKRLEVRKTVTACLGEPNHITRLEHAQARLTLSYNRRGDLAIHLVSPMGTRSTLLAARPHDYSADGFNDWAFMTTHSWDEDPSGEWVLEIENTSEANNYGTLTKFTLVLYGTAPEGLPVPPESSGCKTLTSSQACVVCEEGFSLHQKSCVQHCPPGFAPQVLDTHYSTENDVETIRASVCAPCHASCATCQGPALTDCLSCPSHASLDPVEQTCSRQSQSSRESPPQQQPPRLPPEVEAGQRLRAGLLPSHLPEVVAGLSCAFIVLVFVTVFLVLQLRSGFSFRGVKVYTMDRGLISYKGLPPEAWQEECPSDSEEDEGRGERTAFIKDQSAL

What is called Ki is the dissociation constant of the complex between target and ligand, obtained from inhibition or displacement. As to `CC(=O)N[C@@H](CC(C)C)C(=O)N[C@@H](CC(C)C)C(=O)N[C@@H](CC(N)=O)C(=O)N[C@@H](CC(C)C)C(=O)N[C@@H](CCCNC(=N)N)C(=O)N[C@H](C(=O)N[C@@H](CCCCN)C(=O)NCc1ccc(C(=N)N)cc1)C(C)C` (Ac-LLNLRVK-{NH(4-amidinobenzyl)}), the Ki in experiment [1] stood at 13 nM; in experiment [4], 18 nM. For the same compound, the Ratio Ki in experiment [2] amounted to 0.7. The result in experiment [3] was inactive.
In the same order, the values of `CC(=O)N[C@@H](CC(C)C)C(=O)N[C@@H](CC(C)C)C(=O)N1CCC[C@H]1C(=O)N[C@@H](CC(C)C)C(=O)N[C@@H](CCCNC(=N)N)C(=O)N[C@H](C(=O)N[C@@H](CCCCN)C(=O)NCc1ccc(C(=N)N)cc1)C(C)C` (Ac-LLPLRVK-{NH(4-amidinobenzyl)}) are 1.4 nM, 4 nM, 0.4 and “inactive”.
Regarding `CC(=O)N[C@@H](CC(C)C)C(=O)N[C@@H](CC(C)C)C(=O)N[C@@H](CCC(N)=O)C(=O)N[C@@H](CC(C)C)C(=O)N[C@@H](CCCNC(=N)N)C(=O)N[C@H](C(=O)N[C@@H](CCCCN)C(=O)NCc1ccc(C(=N)N)cc1)C(C)C` (Ac-LLQLRVK-{NH(4-amidinobenzyl)}), the inhibitory constant (Ki) in experiment [1] turned out to be 5 nM; in experiment [4], 4.1 nM. In addition, the Ratio Ki in experiment [2] stood at 1.2. Besides, the result in experiment [3] was inactive.
Regarding `CC(=O)N[C@@H](CC(C)C)C(=O)N[C@@H](CC(C)C)C(=O)N[C@@H](CCCNC(=N)N)C(=O)N[C@@H](CC(C)C)C(=O)N[C@@H](CCCNC(=N)N)C(=O)N[C@H](C(=O)N[C@@H](CCCCN)C(=O)NCc1ccc(C(=N)N)cc1)C(C)C` (Ac-LLRLRVK-{NH(4-amidinobenzyl)}), the Ki in experiment [1] stood at 0.5 nM; in experiment [4] it was 0.9 nM. For the same compound, the Ratio Ki in experiment [2] was 0.6. The result in experiment [3] was inactive.
As for `CC(=O)N[C@@H](CC(C)C)C(=O)N[C@@H](CC(C)C)C(=O)N[C@@H](CO)C(=O)N[C@@H](CC(C)C)C(=O)N[C@@H](CCCNC(=N)N)C(=O)N[C@H](C(=O)N[C@@H](CCCCN)C(=O)NCc1ccc(C(=N)N)cc1)C(C)C` (Ac-LLSLRVK-{NH(4-amidinobenzyl)}), the inhibition constant (Ki) was determined as 15 nM in experiment [1] and 36 nM in experiment [4]. In addition, in experiment [2], the Ratio Ki was found to be 0.4. Also, the outcome in experiment [3] was inactive.
In the case of `CC(=O)N[C@@H](CC(C)C)C(=O)N[C@@H](CC(C)C)C(=O)N[C@H](C(=O)N[C@@H](CC(C)C)C(=O)N[C@@H](CCCNC(=N)N)C(=O)N[C@H](C(=O)N[C@@H](CCCCN)C(=O)NCc1ccc(C(=N)N)cc1)C(C)C)[C@@H](C)O` (Ac-LLTLRVK-{NH(4-amidinobenzyl)}), the inhibition constant Ki stood at 18 nM in experiment [1] and 39 nM in experiment [4]. In addition, the Ratio Ki in experiment [2] came to 0.5. The result in experiment [3] was inactive.
For the compound `CC(=O)N[C@@H](CC(C)C)C(=O)N[C@@H](CC(C)C)C(=O)N[C@H](C(=O)N[C@@H](CC(C)C)C(=O)N[C@@H](CCCNC(=N)N)C(=O)N[C@H](C(=O)N[C@@H](CCCCN)C(=O)NCc1ccc(C(=N)N)cc1)C(C)C)C(C)C` (Ac-LLVLRVK-{NH(4-amidinobenzyl)}), the Ki in experiment [1] turned out to be 3 nM; in experiment [4], 4 nM. Further, the Ratio Ki in experiment [2] is 0.8. Also, the result in experiment [3] was inactive.
In the same order, the values of `CC(=O)N[C@@H](CC(C)C)C(=O)N[C@@H](CC(C)C)C(=O)N[C@@H](Cc1c[nH]c2ccccc12)C(=O)N[C@@H](CC(C)C)C(=O)N[C@@H](CCCNC(=N)N)C(=O)N[C@H](C(=O)N[C@@H](CCCCN)C(=O)NCc1ccc(C(=N)N)cc1)C(C)C` (Ac-LLWLRVK-{NH(4-amidinobenzyl)}) are 36 nM, 44 nM, 0.8 and “inactive”.
In the same order, the values of `CSCC[C@H](NC(=O)[C@H](CC(C)C)NC(C)=O)C(=O)N[C@@H](CC(C)C)C(=O)N[C@@H](CC(C)C)C(=O)N[C@@H](CCCNC(=N)N)C(=O)N[C@H](C(=O)N[C@@H](CCCCN)C(=O)NCc1ccc(C(=N)N)cc1)C(C)C` (Ac-LMLLRVK-{NH(4-amidinobenzyl)}) are 3 nM, 5 nM, 0.6 and “inactive”.
The corresponding values for `CC(=O)N[C@@H](CC(C)C)C(=O)N[C@@H](CC(N)=O)C(=O)N[C@@H](CC(C)C)C(=O)N[C@@H](CC(C)C)C(=O)N[C@@H](CCCNC(=N)N)C(=O)N[C@H](C(=O)N[C@@H](CCCCN)C(=O)NCc1ccc(C(=N)N)cc1)C(C)C` (Ac-LNLLRVK-{NH(4-amidinobenzyl)}) are 1 nM, 4 nM, 0.3 and “inactive”.
`CC(=O)N[C@@H](CC(C)C)C(=O)N1CCC[C@H]1C(=O)N[C@@H](CC(C)C)C(=O)N[C@@H](CC(C)C)C(=O)N[C@@H](CCCNC(=N)N)C(=O)N[C@H](C(=O)N[C@@H](CCCCN)C(=O)NCc1ccc(C(=N)N)cc1)C(C)C` (Ac-LPLLRVK-{NH(4-amidinobenzyl)}): the Ki came out at 1.5 nM in experiment [1] and 1 nM in experiment [4]. Besides, the Ratio Ki in experiment [2] is 1.5. Further, the outcome in experiment [3] was inactive.
The corresponding values for `CC(=O)N[C@@H](CC(C)C)C(=O)N[C@@H](CCC(N)=O)C(=O)N[C@@H](CC(C)C)C(=O)N[C@@H](CC(C)C)C(=O)N[C@@H](CCCNC(=N)N)C(=O)N[C@H](C(=O)N[C@@H](CCCCN)C(=O)NCc1ccc(C(=N)N)cc1)C(C)C` (Ac-LQLLRVK-{NH(4-amidinobenzyl)}) are 2.3 nM, 3 nM, 0.8 and “inactive”.
Turning to `CC(=O)N[C@@H](CC(C)C)C(=O)N[C@@H](CCCNC(=N)N)C(=O)N[C@@H](CC(C)C)C(=O)N[C@@H](CC(C)C)C(=O)N[C@@H](CCCNC(=N)N)C(=O)N[C@H](C(=O)N[C@@H](CCCCN)C(=O)NCc1ccc(C(=N)N)cc1)C(C)C` (Ac-LRLLRVK-{NH(4-amidinobenzyl)}), the Ki in experiment [1] is 0.5 nM; in experiment [4], 0.4 nM. Further, in experiment [2], the Ratio Ki worked out at 1.3. Besides, in experiment [3], the outcome was inactive.
The corresponding values for `CC(=O)N[C@@H](CC(C)C)C(=O)N[C@@H](CO)C(=O)N[C@@H](CC(C)C)C(=O)N[C@@H](CC(C)C)C(=O)N[C@@H](CCCNC(=N)N)C(=O)N[C@H](C(=O)N[C@@H](CCCCN)C(=O)NCc1ccc(C(=N)N)cc1)C(C)C` (Ac-LSLLRVK-{NH(4-amidinobenzyl)}) are 2.6 nM, 2 nM, 1.3 and “inactive”.
In the same order, the values of `CC(=O)N[C@@H](CC(C)C)C(=O)N[C@H](C(=O)N[C@@H](CC(C)C)C(=O)N[C@@H](CC(C)C)C(=O)N[C@@H](CCCNC(=N)N)C(=O)N[C@H](C(=O)N[C@@H](CCCCN)C(=O)NCc1ccc(C(=N)N)cc1)C(C)C)[C@@H](C)O` (Ac-LTLLRVK-{NH(4-amidinobenzyl)}) are 1.7 nM, 1 nM, 1.7 and “inactive”.
